Measured values published in ChEMBL document CHEMBL5096242, “Structure-Activity Studies of 1H-Imidazo[4,5-c]quinolin-4-amine Derivatives as A3 Adenosine Receptor Positive Allosteric Modulators” (J Med Chem, 2022).
Converted amounts (≈) assume the structure as drawn.

Experiments:
[1] = molecular target: T1, Adenosine receptor A3 (Homo sapiens, UniProt P0DMS8)
T1 sequence (P0DMS8 whole entry): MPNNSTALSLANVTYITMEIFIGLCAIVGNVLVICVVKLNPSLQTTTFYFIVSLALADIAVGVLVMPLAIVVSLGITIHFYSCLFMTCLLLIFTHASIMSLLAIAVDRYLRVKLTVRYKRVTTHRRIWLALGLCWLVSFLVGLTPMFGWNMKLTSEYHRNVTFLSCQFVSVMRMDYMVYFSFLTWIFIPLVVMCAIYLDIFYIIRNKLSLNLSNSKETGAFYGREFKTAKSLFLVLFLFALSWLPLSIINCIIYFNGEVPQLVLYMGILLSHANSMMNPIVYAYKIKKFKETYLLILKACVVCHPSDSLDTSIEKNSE

[2] = molecular target: T2, Adenosine receptor A3 (Homo sapiens) (UniProt P0DMS8); test: Positive allosteric modulator activity in wild type human A3AR opioid receptor stably expressed in human HEK293 cell membrane assessed as increase in CI-IB-MECA induced [35S]GTPGAgammaS binding to receptor at 10 uM preincubated for 1 hrs with CI-IB-MECA further incubated with [35S]GTPGAgammaS for …; format: cell membranes; settings: filed as positive allosteric modulator, time 3.0 hrs
T2 sequence (whole entry): T1 sequence (P0DMS8 whole entry)

[3] = Protein binding in human plasma assessed as bound fraction at 10 uM and measured for 5 hrs by LC-MS/MS based dialysis analysis
[4] = Protein binding in mouse plasma assessed as bound fraction at 10 uM and measured for 5 hrs by LC-MS/MS based dialysis analysis
[5] = molecular target: Sigma intracellular receptor 2 (Homo sapiens, UniProt Q5BJF2); test: Displacement of [3H]-DTG from human sigma2 receptor expressed in human HEK293T cell membrane incubated for 90 mins by radioligand binding assay
Chain of Sigma intracellular receptor 2 (Q5BJF2 whole entry): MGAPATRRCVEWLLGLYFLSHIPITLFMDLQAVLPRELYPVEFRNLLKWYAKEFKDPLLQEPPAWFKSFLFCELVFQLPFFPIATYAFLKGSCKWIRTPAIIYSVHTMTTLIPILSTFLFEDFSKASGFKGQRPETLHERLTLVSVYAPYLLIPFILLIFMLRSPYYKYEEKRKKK

[6] = molecular target: Translocator protein (Homo sapiens, UniProt P30536); test: Inhibition of human TPSO receptor expressed in human HEK293T cell membrane incubated for 90 mins by radioligand binding assay
Chain of Translocator protein (P30536 whole entry): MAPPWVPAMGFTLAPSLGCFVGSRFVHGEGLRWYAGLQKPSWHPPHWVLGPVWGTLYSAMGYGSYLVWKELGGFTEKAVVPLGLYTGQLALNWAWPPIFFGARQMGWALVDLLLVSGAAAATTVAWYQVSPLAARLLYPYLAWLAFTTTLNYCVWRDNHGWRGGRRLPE

[7] = Stability in human plasma assessed as compound remaining and measured after 120 mins by LC-MS/MS analysis; settings: 2 h
[8] = Stability in mouse plasma assessed as compound remaining and measured after 120 mins by LC-MS/MS analysis; settings: 2 h
[9] = Stability in mouse plasma assessed as half life and measured after 120 mins by LC-MS/MS analysis; settings: 2 h
[10] = molecular target: 5-hydroxytryptamine receptor 2B (Homo sapiens, UniProt P41595); test: Displacement of [3H]-LSD from human 5HT2B expressed in human HEK293 cell membrane incubated for 90 mins by radioligand binding assay; format: cell membranes
Chain of 5-hydroxytryptamine receptor 2B (P41595 whole entry): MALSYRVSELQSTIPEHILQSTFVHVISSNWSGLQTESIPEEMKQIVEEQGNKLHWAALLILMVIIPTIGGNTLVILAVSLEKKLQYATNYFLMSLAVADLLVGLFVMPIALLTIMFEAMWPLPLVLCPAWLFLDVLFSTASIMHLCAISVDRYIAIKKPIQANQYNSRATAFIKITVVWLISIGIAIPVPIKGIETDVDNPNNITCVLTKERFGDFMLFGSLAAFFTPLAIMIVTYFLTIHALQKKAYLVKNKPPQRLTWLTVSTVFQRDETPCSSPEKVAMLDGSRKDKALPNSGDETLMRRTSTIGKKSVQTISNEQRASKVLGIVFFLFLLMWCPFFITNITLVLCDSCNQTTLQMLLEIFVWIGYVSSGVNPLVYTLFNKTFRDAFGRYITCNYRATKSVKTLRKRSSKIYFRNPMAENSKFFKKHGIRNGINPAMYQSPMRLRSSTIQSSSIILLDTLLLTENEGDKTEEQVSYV
Outline: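 Off-target panel run by the NIMH PDSP. Each derivative was first screened at 10 μM in radioligand binding.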

[11] = molecular target: Sigma non-opioid intracellular receptor 1 (Homo sapiens, UniProt Q99720); test: Displacement of [3H]-LSD from human sigma1 receptor expressed in human HEK293T cell membrane incubated for 90 mins by radioligand binding assay
Chain of Sigma non-opioid intracellular receptor 1 (Q99720 whole entry): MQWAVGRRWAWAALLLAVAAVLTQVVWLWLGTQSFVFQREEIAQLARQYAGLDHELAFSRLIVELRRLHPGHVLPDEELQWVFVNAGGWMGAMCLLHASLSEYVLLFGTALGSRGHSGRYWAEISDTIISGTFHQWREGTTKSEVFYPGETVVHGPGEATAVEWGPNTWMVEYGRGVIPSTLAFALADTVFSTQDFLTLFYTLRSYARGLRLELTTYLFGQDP

[12] = molecular target: Mu-type opioid receptor (Homo sapiens, UniProt P35372); test: Displacement of [3H]-DAMGO from human MOR receptor expressed in human HEK293 cell membrane incubated for 90 mins by radioligand binding assay
Chain of Mu-type opioid receptor (P35372 whole entry): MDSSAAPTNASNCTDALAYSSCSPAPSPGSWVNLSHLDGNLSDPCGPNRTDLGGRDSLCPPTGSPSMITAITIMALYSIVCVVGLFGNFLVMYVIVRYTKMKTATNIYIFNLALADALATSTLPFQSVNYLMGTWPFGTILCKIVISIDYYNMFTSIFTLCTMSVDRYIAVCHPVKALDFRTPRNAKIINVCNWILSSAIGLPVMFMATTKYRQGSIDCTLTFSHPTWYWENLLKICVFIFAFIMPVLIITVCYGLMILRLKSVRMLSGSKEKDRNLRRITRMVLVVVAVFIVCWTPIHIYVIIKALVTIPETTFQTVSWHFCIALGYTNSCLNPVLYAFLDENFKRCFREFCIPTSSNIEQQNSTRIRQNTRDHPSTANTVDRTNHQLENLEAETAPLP

[13] = molecular target: Sodium-dependent dopamine transporter (Homo sapiens, UniProt Q01959); test: Displacement of [3H]-Win35428 from human DAT receptor expressed in human HEK293T cell membrane incubated for 90 mins by radioligand binding assay
Chain of Sodium-dependent dopamine transporter (Q01959 whole entry): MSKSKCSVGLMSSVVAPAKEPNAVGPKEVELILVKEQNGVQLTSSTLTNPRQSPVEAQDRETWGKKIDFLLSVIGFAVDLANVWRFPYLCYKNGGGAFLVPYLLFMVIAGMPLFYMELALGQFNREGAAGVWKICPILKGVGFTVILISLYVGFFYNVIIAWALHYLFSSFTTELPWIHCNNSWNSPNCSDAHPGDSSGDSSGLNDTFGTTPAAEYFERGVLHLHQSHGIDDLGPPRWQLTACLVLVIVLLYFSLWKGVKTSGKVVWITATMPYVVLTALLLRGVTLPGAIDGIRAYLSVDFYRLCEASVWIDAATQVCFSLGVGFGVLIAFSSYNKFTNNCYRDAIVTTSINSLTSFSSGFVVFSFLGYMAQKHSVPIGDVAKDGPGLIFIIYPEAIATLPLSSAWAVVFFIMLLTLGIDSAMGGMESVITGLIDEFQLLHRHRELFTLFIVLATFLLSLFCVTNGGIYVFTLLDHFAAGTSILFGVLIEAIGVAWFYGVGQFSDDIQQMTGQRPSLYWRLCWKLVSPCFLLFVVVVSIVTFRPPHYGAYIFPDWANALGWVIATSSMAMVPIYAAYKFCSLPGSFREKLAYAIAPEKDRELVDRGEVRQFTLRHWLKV

[14] = molecular target: D(3) dopamine receptor (Homo sapiens, UniProt P35462); test: Displacement of [3H]-N-methylspiperone from human D3 receptor expressed in human HEK293T cell membrane incubated for 90 mins by radioligand binding assay
Chain of D(3) dopamine receptor (P35462 whole entry): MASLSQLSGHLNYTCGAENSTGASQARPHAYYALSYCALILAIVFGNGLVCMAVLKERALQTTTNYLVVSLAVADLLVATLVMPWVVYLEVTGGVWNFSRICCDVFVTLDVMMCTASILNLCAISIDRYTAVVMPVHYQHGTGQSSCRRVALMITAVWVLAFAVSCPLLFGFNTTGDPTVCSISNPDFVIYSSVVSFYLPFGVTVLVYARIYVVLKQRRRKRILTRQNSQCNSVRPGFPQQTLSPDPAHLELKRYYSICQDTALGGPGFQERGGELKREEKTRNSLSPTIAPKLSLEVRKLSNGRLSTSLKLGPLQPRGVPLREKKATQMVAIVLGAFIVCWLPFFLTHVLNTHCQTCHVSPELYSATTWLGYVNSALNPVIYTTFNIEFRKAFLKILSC

[15] = Stability of the compound in simulated gastric fluid at pH 1 to 2 assessed as compound remaining at 120 mins by LC-MS/MS analysis; settings: simulated gi fluid, pH 1, 2 h
[16] = simulated gi fluid, pH 1, 2 h
[17] = Stability of the compound in simulated intestinal fluid at pH 6 to 8 assessed as compound remaining at 120 mins by LC-MS/MS analysis; settings: simulated gi fluid, pH 6, 2 h
[18] = Stability in rat plasma assessed as compound remaining and measured after 120 mins by LC-MS/MS analysis; settings: 2 h
[19] = Stability in human plasma assessed as half life and measured after 120 mins by LC-MS/MS analysis; settings: 2 h
[20] = Stability in rat plasma assessed as half life and measured after 120 mins by LC-MS/MS analysis; settings: 2 h
[21] = molecular target: T3, Cytochrome P450 1A2 (Homo sapiens, UniProt P05177); test: Inhibition of CYP1A2 in human liver Microsome using phenacetin as substrate in presence of NADPH by LC-MS/MS analysis
T3 sequence (P05177 whole entry): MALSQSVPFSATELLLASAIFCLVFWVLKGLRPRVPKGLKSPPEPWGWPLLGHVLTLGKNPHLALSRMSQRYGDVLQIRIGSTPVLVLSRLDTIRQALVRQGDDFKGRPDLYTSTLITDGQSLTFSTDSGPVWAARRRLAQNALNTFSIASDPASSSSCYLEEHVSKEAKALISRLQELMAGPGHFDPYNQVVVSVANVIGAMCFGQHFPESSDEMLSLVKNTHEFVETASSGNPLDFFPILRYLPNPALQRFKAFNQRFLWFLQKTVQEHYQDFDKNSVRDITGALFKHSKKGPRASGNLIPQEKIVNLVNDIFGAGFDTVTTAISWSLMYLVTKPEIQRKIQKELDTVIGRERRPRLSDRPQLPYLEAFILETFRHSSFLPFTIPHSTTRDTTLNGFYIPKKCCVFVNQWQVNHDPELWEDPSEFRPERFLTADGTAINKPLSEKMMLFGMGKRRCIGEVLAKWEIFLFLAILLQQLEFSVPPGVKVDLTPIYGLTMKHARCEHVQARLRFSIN

[22] = Microsomal stability in human liver microsomes assessed as parent compound remaining at 3 uM incubated for 120 mins by LC-MS/MS analysis; settings: 2 h
[23] = Microsomal stability in rat liver microsomes assessed as parent compound remaining at 3 uM incubated for 120 mins by LC-MS/MS analysis; settings: 2 h
[24] = Microsomal stability in mouse liver microsomes assessed as parent compound remaining at 3 uM incubated for 120 mins by LC-MS/MS analysis; settings: 2 h
[25] = Protein binding in rat plasma assessed as bound fraction at 10 uM and measured for 5 hrs by LC-MS/MS based dialysis analysis
[26] = molecular target: Voltage-gated inwardly rectifying potassium channel KCNH2 (Homo sapiens, UniProt Q12809); test: Inhibition of human ERG stably transfected in HEK293 cells incubated for 2 hrs by TAMRA fluorescence polarization assay
Chain of Voltage-gated inwardly rectifying potassium channel KCNH2 (Q12809 whole entry): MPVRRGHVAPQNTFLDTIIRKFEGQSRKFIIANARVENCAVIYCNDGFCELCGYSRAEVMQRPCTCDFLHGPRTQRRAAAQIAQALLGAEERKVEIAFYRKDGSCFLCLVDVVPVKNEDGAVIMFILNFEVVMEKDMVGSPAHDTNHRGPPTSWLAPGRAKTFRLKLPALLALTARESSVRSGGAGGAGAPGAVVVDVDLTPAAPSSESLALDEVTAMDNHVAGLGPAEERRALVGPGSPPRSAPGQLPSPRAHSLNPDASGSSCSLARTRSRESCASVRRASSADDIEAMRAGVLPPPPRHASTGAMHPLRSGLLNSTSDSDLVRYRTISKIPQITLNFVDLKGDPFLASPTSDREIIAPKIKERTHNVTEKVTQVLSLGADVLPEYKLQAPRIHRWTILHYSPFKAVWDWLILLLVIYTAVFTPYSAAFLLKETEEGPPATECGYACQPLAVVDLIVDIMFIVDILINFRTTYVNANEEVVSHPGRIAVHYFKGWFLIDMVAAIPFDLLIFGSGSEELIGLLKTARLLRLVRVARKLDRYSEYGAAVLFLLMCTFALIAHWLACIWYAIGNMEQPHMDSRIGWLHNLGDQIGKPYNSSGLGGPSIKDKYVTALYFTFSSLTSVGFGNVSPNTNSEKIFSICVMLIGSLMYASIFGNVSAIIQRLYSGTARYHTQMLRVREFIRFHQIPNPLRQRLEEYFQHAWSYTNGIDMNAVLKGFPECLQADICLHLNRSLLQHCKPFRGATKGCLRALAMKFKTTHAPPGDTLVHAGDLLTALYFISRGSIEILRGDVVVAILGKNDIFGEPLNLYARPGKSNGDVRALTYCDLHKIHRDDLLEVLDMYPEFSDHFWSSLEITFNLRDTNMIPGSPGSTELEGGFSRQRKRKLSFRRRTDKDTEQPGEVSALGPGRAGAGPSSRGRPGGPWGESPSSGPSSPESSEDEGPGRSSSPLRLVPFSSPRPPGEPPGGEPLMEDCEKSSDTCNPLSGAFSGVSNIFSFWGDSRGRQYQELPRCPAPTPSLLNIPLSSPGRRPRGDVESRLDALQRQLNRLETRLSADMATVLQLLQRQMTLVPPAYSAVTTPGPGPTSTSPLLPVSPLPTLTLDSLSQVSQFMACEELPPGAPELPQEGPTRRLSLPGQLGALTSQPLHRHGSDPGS

[27] = Aqueous solubility of compound at pH 7.4 by PDA spectrophotometric analysis; settings: buffer
[28] = Half life in Wistar rat at 3 mg/kg, po and measured upto 24 hrs; settings: in vivo
[29] = Half life in Wistar rat at 10 mg/kg, po and measured upto 24 hrs; settings: in vivo
[30] = Half life in Wistar rat at 0.5 mg/kg, iv and measured upto 24 hrs; format: ADME, organism-based; settings: in vivo
Outline: (§1)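 Fasted male Wistar rats (RccHan:WIST), 6–10 weeks old at acclimation, three per group. Dosing was 0.5 mg/kg i.v. in DMSO:20% HPBCD (10:90), or 1, 3 and 10 mg/kg by oral gavage in DMSO:Kolliphor EL:PBS (15:15:70). Jugular blood was taken at 0.083–24 h (stated for i.v.) into heparin, and plasma was frozen at −70 °C. Parameters came from non-compartmental analysis.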

[31] = Cmax in Wistar rat plasma at 10 mg/kg, po and measured after 2 hrs; format: ADME, organism-based; parameters: time 2 hrs, dose 10 mg/kg, route po; settings: in vivo
Outline: as §1

[32] = Tmax in Wistar rat plasma at 1 to 10 mg/kg, po and measured after 2 hrs; format: ADME, organism-based; settings: dose 1-10 mg/kg
Outline: as §1

[33] = Clearance in Wistar rat plasma at 3 mg/kg, po and measured upto 24 hrs; format: ADME, organism-based
Outline: as §1

[34] = Clearance in Wistar rat plasma at 10 mg/kg, po and measured upto 24 hrs; format: ADME, organism-based
Outline: as §1

[35] = Clearance in Wistar rat plasma at 1 mg/kg, po and measured upto 24 hrs; format: ADME, organism-based
Outline: as §1

[36] = Clearance in Wistar rat assessed as parent compound remaining at 3 mg/kg, po and measured upto 24 hrs; format: ADME, organism-based; settings: in vivo
Outline: as §1

[37] = MRT in Wistar rat at 1 mg/kg, po and measured upto 24 hrs; format: ADME, organism-based; settings: plasma, 3 mg/kg, in the assay text read “3 mg/kg” for “1 mg/kg”
Outline: as §1

[38] = Permeability across apical to basolateral side in human Caco-2 cells assessed as compound recovery at 10 uM measured upto 120 mins by LC-MS/MS analysis; format: ADME, cell-based; settings: caco-2, 2 h
[39] = Permeability across basolateral to apical side in human Caco-2 cells assessed as compound recovery at 10 uM measured upto 120 mins by LC-MS/MS analysis; format: ADME, cell-based; settings: caco-2, 2 h
[40] = molecular target: Cytochrome P450 1A2 (Homo sapiens) (UniProt P05177)
[41] = molecular target: Cytochrome P450 1A2 (Homo sapiens) (UniProt P05177); remark: listed apart in the source
[42] = simulated gi fluid, pH 6, 2 h
[43] = human, microsomes, 2 h, 3 µM
[44] = rat, microsomes, 2 h, 3 µM
[45] = mouse, microsomes, 2 h, 3 µM
[46] = in vivo; settings: Wistar, rat, po, 3 mg/kg
[47] = in vivo; settings: Wistar, rat, po, 10 mg/kg
[48] = molecular target: Cytochrome P450 2D6 (Homo sapiens, UniProt P10635); test: Inhibition of CYP2D6 in human liver Microsome using dextromethorphan as substrate in presence of NADPH by LC-MS/MS analysis
Chain of Cytochrome P450 2D6 (P10635 whole entry): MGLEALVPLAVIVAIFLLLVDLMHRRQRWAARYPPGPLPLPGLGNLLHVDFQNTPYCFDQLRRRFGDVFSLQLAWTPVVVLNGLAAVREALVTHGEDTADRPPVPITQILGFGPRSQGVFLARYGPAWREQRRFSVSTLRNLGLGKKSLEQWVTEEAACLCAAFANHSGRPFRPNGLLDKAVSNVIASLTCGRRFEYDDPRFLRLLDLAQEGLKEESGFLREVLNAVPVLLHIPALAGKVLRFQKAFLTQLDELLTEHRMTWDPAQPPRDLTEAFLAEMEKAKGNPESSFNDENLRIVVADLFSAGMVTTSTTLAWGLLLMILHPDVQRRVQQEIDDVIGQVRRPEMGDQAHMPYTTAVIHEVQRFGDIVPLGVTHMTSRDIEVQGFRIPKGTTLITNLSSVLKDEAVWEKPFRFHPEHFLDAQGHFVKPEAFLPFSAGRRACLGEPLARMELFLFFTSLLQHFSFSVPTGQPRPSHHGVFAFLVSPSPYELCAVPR

[49] = Inhibition of CYP2C9 in rat liver Microsome using phenacetin as substrate in presence of NADPH by LC-MS/MS analysis
[50] = Inhibition of CYP2C9 in mouse liver Microsome using phenacetin as substrate in presence of NADPH by LC-MS/MS analysis

`Clc1ccc(Nc2nc3ccccc3c3[nH]c(C4CCCCC4)nc23)cc1Cl` gave a Ki [1] of 2 µM.

`Clc1ccc(Nc2nc3ccccc3c3[nH]c(C4CC5C=CC4CC5)nc23)cc1Cl` (racemic) gave an Activity [2] of 100%.

`CC(=O)CC(c1ccccc1)c1c(O)c2ccccc2oc1=O` (stereo unspecified) [WARFARIN] gave a PPB [3] of 96.3% and a PPB [4] of 83.6%.

In the case of `CCCC(CCC)c1nc2c(Nc3ccc(I)cc3)nc3ccccc3c2[nH]1`, the Ki [5] is reported as 0.891 µM and the Ki [6] is reported as 0.123 µM.

`CCN(CC)CCOC(=O)c1ccc(N)cc1` [PROCAINE] showed a Stability [7] of 0%, a Stability [8] of 0% and a t1/2 [9] of 0.00183 h.

Compound `CCCC(CCC)c1nc2c(Nc3ccc(Cl)c(Cl)c3)nc3ccccc3c2[nH]1` has a Ki [10] of 1.36 µM, a Ki [11] of 1.48 µM and a Ki [5] of 1.36 µM.

`Clc1ccc(Nc2nc3ccccc3c3[nH]c([C@@H]4C[C@@H]5CCC[C@@H](C5)C4)nc23)cc1Cl` gave a Ki [12] of 7.22 µM and a Ki [13] of 0.467 µM.

For `Clc1ccc(Nc2nc3ccccc3c3[nH]c(C4CCCCCCCCCCC4)nc23)cc1Cl`, the Ki [14] was 7.63 µM.

`COc1ccc2[nH]c([S+]([O-])Cc3ncc(C)c(OC)c3C)nc2c1` (stereo unspecified) [OMEPRAZOLE] showed a Stability [15] of 0% and a t1/2 [16] of 0.255 h.

With `Ic1ccc(Nc2nc3ccccc3c3[nH]c(C4CCCCC4)nc23)cc1` the Ki [14] was 0.846 µM.

Work on `Clc1ccc(Nc2nc3ccccc3c3[nH]c(C4CCCCCCCCCC4)nc23)cc1Cl` yielded a Ki [14] of 5.28 µM.

For `Clc1ccc(Nc2nc3ccccc3c3[nH]c(C4CCC=CCC4)nc23)cc1Cl`, the Ki [11] was 4.64 µM, the Ki [5] was 0.575 µM and the Stability [17] was 100%. The Stability [15] was 69.1%, the Stability [7] was 69.7% and the Stability [18] was 88.7%. For the same compound, the Stability [8] was 83.5%, the t1/2 [19] was 2.65 h and the t1/2 [20] was 9.67 h. The t1/2 [9] was 11.6 h, the IC50 [21] was 6.99 µM and the Stability [22] was 81.2%. It also gave a Stability [23] of 52.1%, a Stability [24] of 76.4% and a PPB [25] of 99.1%. The IC50 [26] was 6.06 µM, the solubility [27] was 0.39 µg/mL (≈ 0.921 µM) and the t1/2 [28] was 1.29 h. The t1/2 [29] was 2.6 h, the t1/2 [30] was 2.38 h and the Cmax [31] was 1780 ng/mL. It also gave a Tmax [32] of 2 h, a CL/F [33] of 26.3 mL/min/kg and a CL/F [34] of 16.2 mL/min/kg. The CL/F [35] was 7.45 mL/min/kg, the remaining at 24 h [36] was 50% and the MRT [37] was 3.98 h. It also gave a permeability [38] of 48.1%, a permeability [39] of 78% and an IC50 [40] of 6.99 µM. The IC50 [41] was 6.99 µM, the t1/2 [42] was 9.55 h and the t1/2 [16] was 3.4 h. For the same compound, the t1/2 [43] was 3.33 h, the t1/2 [44] was 1.17 h and the t1/2 [45] was 3.23 h. The bioavailability at 24 h [46] was 28.7% and the bioavailability at 24 h [47] was 47.5%.

`Clc1ccc(COC(Cn2ccnc2)c2ccc(Cl)cc2Cl)c(Cl)c1` (stereo unspecified) [MICONAZOLE] showed an IC50 [21] of 4.55 µM, an IC50 [48] of 1.64 µM and an IC50 [49] of 38 µM. The IC50 [50] was 38 µM, the IC50 [40] was 4.55 µM and the IC50 [41] was 4.55 µM.

In the case of `Clc1ccc(Nc2nc3ccccc3c3[nH]c(C4CCCCCCCC4)nc23)cc1Cl`, the Ki [11] is reported as 5.15 µM and the Ki [5] is reported as 0.907 µM.

With `COc1ccc([C@@H]2Sc3ccccc3N(CCN(C)C)C(=O)[C@@H]2OC(C)=O)cc1` [DILTIAZEM] the Stability [18] was 83.9%.
